Experimental data as given in ChEMBL document CHEMBL1148220, “Antineoplastic agents. 529. Isolation and structure of nootkastatins 1 and 2 from the Alaskan yellow cedar Chamaecyparis nootkatensis” (2004).
≈ marks a conversion by molar mass, not a printed value. Calls of active or inactive are those of the source. No cut-off for these calls is given here.

Columns and labels:
SF-268 = assay: Cytotoxicity against human SF268 cells after 48 hrs by SRB assay; format: functional; conditions: SF-268, 48 h
Micrococcus luteus = assay: Antimicrobial activity against Micrococcus luteus Presque Isle 456 after 24 hrs by broth microdilution assay; format: functional
Outline: (§1)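 Bacterial MICs were determined by NCCLS broth microdilution. Compounds were dissolved in a small volume of sterile DMSO and diluted in the appropriate medium just before testing. MIC was the lowest concentration giving no visible growth (optically clear). Assays were repeated on separate days.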

NCI-H460 = assay: Cytotoxicity against human NCI-H460 cells after 48 hrs by SRB assay; format: functional; conditions: NCI-H460, 48 h
DU-145 = assay: Cytotoxicity against human DU145 cells after 48 hrs by SRB assay; format: functional; conditions: DU-145, 48 h
Enterobacter cloacae = assay: Antimicrobial activity against Enterobacter cloacae ATCC 13047 at 64 ug/mL after 24 hrs by broth microdilution assay; format: functional, organism-based
P388 = assay: Cytotoxicity against mouse P388 cells; format: functional; conditions: read-out: ED50 (the source's name)
KM-20L2 = assay: Cytotoxicity against human KM20L2 cells after 48 hrs by SRB assay; format: functional; conditions: KM-20L2, 48 h
Cryptococcus neoformans = assay: Antimicrobial activity against Cryptococcus neoformans ATCC 90122 after 24 hrs by broth microdilution assay; format: functional; conditions: ATCC 90112, 24 h, in the assay text read “ATCC 90112” for “ATCC 90122”
Outline: (§2)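 Yeasts were tested by NCCLS broth microdilution. Compounds were dissolved in a small volume of sterile DMSO and diluted in the appropriate medium immediately before testing. MIC was the lowest concentration inhibiting all visible growth (optically clear). Assays were repeated on separate days.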

BXPC-3 = assay: Cytotoxicity against human BxPC3 cells after 48 hrs by SRB assay; format: functional; conditions: BXPC-3, 48 h
MCF7 = assay: Cytotoxicity against human MCF7 cells after 48 hrs by SRB assay; format: functional; conditions: MCF7, 48 h
Candida albicans [1] = assay: Antimicrobial activity against Candida albicans ATCC 90028 after 48 hrs by broth microdilution assay; format: functional; conditions: ATCC 90028, 48 h; outline: as §2
Neisseria gonorrhoeae = assay: Antimicrobial activity against Neisseria gonorrhoeae ATCC 49226 at 64 ug/mL after 24 hrs by broth microdilution assay; format: functional; conditions: ATCC 49226, 24 h
Staphylococcus aureus = assay: Antimicrobial activity against Staphylococcus aureus ATCC 29213 after 24 hrs by broth microdilution assay; format: functional; conditions: ATCC 29213, 24 h; outline: as §1
[2] = tested on: Stenotrophomonas maltophilia; assay: Antimicrobial activity against Stenotrophomonas maltophilia ATCC 13637 at 64 ug/mL after 24 hrs by broth microdilution assay; format: functional, organism-based
Enterococcus faecalis = assay: Antimicrobial activity against Enterococcus faecalis ATCC 29212 after 24 hrs by broth microdilution assay; format: functional; conditions: ATCC 29212, 24 h; outline: as §1
Streptococcus pneumoniae = assay: Antimicrobial activity against Streptococcus pneumoniae ATCC 6303 after 24 hrs by broth microdilution assay; format: functional; conditions: ATCC 6303, 24 h; outline: as §1
Escherichia coli = assay: Antimicrobial activity against Escherichia coli ATCC 25922 at 64 ug/mL after 24 hrs by broth microdilution assay; format: functional, organism-based
Candida albicans [3] = assay: Antimicrobial activity against Candida albicans ATCC 90028 at 64 ug/mL after 48 hrs by broth microdilution assay; format: functional, organism-based

Row | SMILES | GI50 (SF-268) | MIC (Micrococcus luteus) | GI50 (NCI-H460) | GI50 (DU-145) | Activity (Enterobacter cloacae) | EC50 (P388) | GI50 (KM-20L2) | MIC (Cryptococcus neoformans) | GI50 (BXPC-3) | GI50 (MCF7) | MIC (Candida albicans [1]) | MIC (Neisseria gonorrhoeae) | MIC (Staphylococcus aureus) | Activity [2] | MIC (Enterococcus faecalis) | MIC (Streptococcus pneumoniae) | Activity (Escherichia coli) | Activity (Candida albicans [3])
1 | CC(C)c1c(O)ccc2c1[C@H](O)C[C@H]1C(C)(C)CCC[C@]21C | 2.3 µg/mL (≈ 7.6 µM) | 8 µg/mL (≈ 26.4 µM) | 1.8 µg/mL (≈ 5.95 µM) | 2.6 µg/mL (≈ 8.6 µM) | inactive | 1.7 µg/mL (≈ 5.62 µM) | 2.3 µg/mL (≈ 7.6 µM) | 16 µg/mL (≈ 52.9 µM) | 1.8 µg/mL (≈ 5.95 µM) | 2.1 µg/mL (≈ 6.94 µM) | 64 µg/mL (≈ 212 µM) | 8 µg/mL (≈ 26.4 µM) | 16 µg/mL (≈ 52.9 µM) | inactive | 16 µg/mL (≈ 52.9 µM) | 16 µg/mL (≈ 52.9 µM) | inactive | –
2 | CC(C)c1c(O)ccc2c1C=C[C@H]1C(C)(C)CCC[C@]21C | > 10 µg/mL | 4 µg/mL (≈ 14.1 µM) | > 10 µg/mL | > 10 µg/mL | inactive | 3.7 µg/mL (≈ 13 µM) | > 10 µg/mL | 16 µg/mL (≈ 56.3 µM) | > 10 µg/mL | > 10 µg/mL | – | 8 µg/mL (≈ 28.1 µM) | 16 µg/mL (≈ 56.3 µM) | inactive | 16 µg/mL (≈ 56.3 µM) | 32 µg/mL (≈ 113 µM) | inactive | inactive
